Test results taken from article PMC4392893 (Cancer chemotherapy and pharmacology, 2014).
Like-named read-outs stand apart in the source and are kept apart here. One block for each compound: values may come before it.

How the values were obtained:
[1] = test system: SCC Tu212 xenograft tumors; details: cited from earlier work
NF-kB pathway = details: mouse RAW264.7 macrophages; cited from earlier work
IKKβ = details: cited from earlier work
[2] = athymic nude mice, cited from earlier work
osteoclastogenesis = details: in vitro; cited from earlier work
[3] = test system: osteoblastic differentiation and mineralization; details: in vitro, associated with Smad signaling; cited from earlier work
MiPaPc xenografts = details: 10 and 20 mg/kg i.p., ref Manuscripts in preparation 2013; cited from earlier work
[4] = test system: human α1-acid glycoprotein; test: Binding to α1-acid glycoprotein by ultracentrifugation; details: α1-acid glycoprotein 1 mg/ml
Method in brief: (§1)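 Ultracentrifugation binding assay. Matrices were thawed mouse, rat, dog or human plasma, human serum albumin (40 mg/ml in PBS, pH 7.4) or α1-acid glycoprotein (1 mg/ml). Samples were incubated 30 min at 37°C, then spun at 90,000 rpm for 3 h at 4°C. Drug was measured by LC/MS/MS before and after spinning, with upper supernatant taken as unbound. Supernatant protein-free status was confirmed by DC protein assay. Binding was calculated from percent recovered.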

[5] = NADPH-dependent metabolism in mouse liver microsomes; assay type: in vitro ADME; details: 10 μM, 15-minute incubation
Method in brief: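 Liver microsomes came from male CD2F1 mice, untreated or given phenobarbital (80 mg/kg) or 3-methylcholanthrene (20 mg/kg) i.p. for 3 days. Microsomes were isolated on day 4 by differential centrifugation. Test compound at 10 µM was incubated at 37°C with 0.2–1 mg/ml protein, 1.0 mM NADPH, 5 mM MgCl2 and 100 mM potassium phosphate, pH 7.4, for 15 min. Controls lacked NADPH. Reactions were stopped with ice-cold methanol, and remaining drug was measured by LC/MS/MS.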

[6] = Partition ratio and stability in fresh mouse whole blood; assay type: in vitro ADME; details: 24-hour incubation in whole blood at 37°C
Method in brief: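 Fresh mouse whole blood (heparin in citrate-phosphate-dextrose) was spiked in silanized amber vials and kept on ice or at 37°C for 24 h. On ice, aliquots were taken at 0, 5, 15, 30, 60, 120 and 240 min. Red cells were pelleted at 10,000 rpm for 3 min, and plasma was frozen at −20°C before LC/MS/MS. For partitioning, equal amounts (3.9–2000 nM) went into plasma and whole blood.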

[7] = NADPH-dependent metabolism in human liver microsomes; assay type: in vitro ADME; details: 10 μM, 120 minutes (Fig 4 legend)
Method in brief: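 Pooled human liver microsomes came from livers unsuitable for transplantation. They were preincubated 2 min in 100 mM potassium phosphate (pH 7.4), 5 mM MgCl2 ± 1.0 mM NADPH at 37°C. Reactions were started with test compound (10 µM) at 0.2–1 mg/ml protein and ran 120 min. NADPH-free incubations served as controls. Reactions were quenched with ice-cold methanol (2:1), and remaining drug was quantified by LC/MS/MS.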

[8] = EF-24 stability in dog plasma; assay type: in vitro ADME; details: for Half-life in plasma: dog plasma, 4°
Method in brief: (§2)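 Test compound at 31.25 or 1000 nM was held in plasma at 4°C and 37°C for 24 h. Plasmas: mouse and rat from heparin-CPD blood, dog heparinised, human from healthy volunteers. Aliquots at 5, 15 and 30 min and 1, 2, 4, 6 and 24 h went into silanized tubes, were frozen at −20°C, then protein-precipitated with methanol. Samples were quantified by LC/MS/MS (m/z 312→149) against an internal standard. Half-lives were derived from loss over time.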

human serum albumin = human serum albumin (Homo sapiens, UniProt P02768); test: Binding to human serum albumin by ultracentrifugation; details: human serum albumin 40 mg/ml in phosphate buffered saline, pH 7.4
human serum albumin, sequence (P02768 25-609): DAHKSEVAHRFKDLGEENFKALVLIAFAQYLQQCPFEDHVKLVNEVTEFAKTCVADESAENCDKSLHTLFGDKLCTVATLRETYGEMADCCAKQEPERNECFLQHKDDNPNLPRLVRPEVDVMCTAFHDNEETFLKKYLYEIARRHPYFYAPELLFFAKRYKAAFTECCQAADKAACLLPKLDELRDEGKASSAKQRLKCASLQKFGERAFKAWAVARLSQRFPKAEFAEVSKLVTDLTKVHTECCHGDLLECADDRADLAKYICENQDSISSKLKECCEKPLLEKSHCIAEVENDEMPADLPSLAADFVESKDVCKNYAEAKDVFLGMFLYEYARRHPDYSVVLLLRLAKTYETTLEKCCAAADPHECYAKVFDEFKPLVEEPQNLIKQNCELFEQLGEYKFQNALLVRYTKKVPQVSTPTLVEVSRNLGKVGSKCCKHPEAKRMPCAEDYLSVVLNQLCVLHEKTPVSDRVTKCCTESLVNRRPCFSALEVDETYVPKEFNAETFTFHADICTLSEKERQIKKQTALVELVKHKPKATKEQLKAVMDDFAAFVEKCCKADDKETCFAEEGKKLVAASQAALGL
Method in brief: as §1

[9] = EF-24 stability in rat plasma; assay type: in vitro ADME; details: for Half-life in plasma: 4°
Method in brief: as §2

[10] = Pharmacokinetics in male CD2F1 mice; assay type: in vivo, mouse; details: for Bioavailability: by comparison of AUC values
Method in brief: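 Male CD2F1 mice (19–26 g) received 10 mg/kg in D5W:DMSO (9:1) by tail-vein i.v., i.p. or oral gavage. Cardiac-puncture blood was drawn under methoxyflurane, two mice per time point, at 3–240 min (i.v.) or 3–480 min (i.p., oral). Plasma was analysed by LC/MS/MS. Half-life came from compartmental and AUC/CL from noncompartmental analysis of mean concentrations, bioavailability from AUC ratios. Urine was pooled over 24 h after 25 or 32 mg/kg i.v.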

[11] = test system: HCT-116 human colon tumor xenograft; details: cited from earlier work
[12] = Light sensitivity during assay development; assay type: physicochemical; details: second peak prevented by aluminum foil or amber vials
[13] = EF-24 stability in mouse plasma; assay type: in vitro ADME; details: for Half-life in plasma: mouse plasma, 4°
Method in brief: as §2

[14] = EF-24 stability in human plasma; assay type: in vitro ADME; details: for half-life at 31.25 nM / half-life at 1000 nM: human, plasma, Half-life in plasma
Method in brief: as §2

[15] = test system: NCI anti-cancer cell line screen; details: read-out: Mean GI50; cited from earlier work
[16] = 10 mg/kg, intraperitoneal, male CD2F1 mice
[17] = 10 mg/kg, oral, male CD2F1 mice
[18] = male, CD2F1, mouse, plasma, ip, 10 mg/kg
[19] = male, CD2F1, mouse, plasma, iv, 10 mg/kg
[20] = male, CD2F1, mouse, plasma, po, 10 mg/kg

SMILES: O=C1C(=Cc2ccccn2)CNCC1=Cc1ccccn1 [EF31, 3,5-Bis(2-pyridinylmethylidene)-4piperidone]
Effect on xenograft tumors ([1]; 15 and 25 mg/kg i.p.): dose-response | Fold more potent blocker of NF-kB pathway activity than EF24 (NF-kB pathway): 7 fold | Fold more potent blocker of NF-kB pathway activity than curcumin (NF-kB pathway): > 10 fold | Fold more effective inhibition of IKKβ vs. EF24 (IKKβ): ~ 65 fold | Average AUC(0-∞) ([2]; 15 mg/kg i.p.): 3386 h x ng mL^−1 | Average AUC(0-∞) ([2]; 25 mg/kg i.p.): 7769 h x ng mL^−1 | Effect on osteoclastogenesis as compared with curcumin (osteoclastogenesis): suppressive effect

SMILES: CN1C/C(=C\c2ccccn2)C(=O)/C(=C/c2ccccn2)C1 [UBS-109]
Effect on osteoblastic differentiation and mineralization [3]: unique stimulatory effect | Effect on xenografts (MiPaPc xenografts): dose response | Effect on xenografts ([1]; 50, 100 and 150 mg/kg p.o., ref Manuscripts in preparation 2013): dose response | Effect on osteoclastogenesis as compared with curcumin (osteoclastogenesis): suppressive effect

Percent bound [4]: < 20% | EF-24 consumed by NADPH-dependent metabolism ([5]; liver microsomes from 3MC-pretreated mice): 54% | EF-24 consumed by NADPH-dependent metabolism ([5]; liver microsomes from PB-pretreated mice): 41% | EF-24 consumed by NADPH-dependent metabolism ([5]; liver microsomes from untreated mice): 40% | Stability in whole blood [6]: Multi-exponential loss | EF-24 consumed by NADPH-dependent metabolism [7]: > 70% | Half-life in plasma ([8]; 31.25 nM): Stable | Half-life in plasma ([8]; 1000 nM): Stable | half-life ([8]; dog, plasma): 35 h | half-life at 31.25 nM ([8]; dog, plasma): 36 h | half-life at 1000 nM ([8]; dog, plasma): 33 h | Percent bound (human serum albumin): 95-100% | Half-life in plasma ([9]; rat plasma, 31.25 nM): Stable | Half-life in plasma ([9]; rat plasma, 1000 nM): Stable | Stability in plasma ([9]; rat plasma, 24-hour period): stable | half-life at 31.25 nM ([9]; rat, plasma): 50 h | half-life at 1000 nM ([9]; rat, plasma): 66 h | Time of secondary peak concentration ([10]; 10 mg/kg, i.p., male CD2F1 mice, plasma): 360 min | Peak plasma concentration ([10]; 10 mg/kg, i.v., male CD2F1 mice): 2.5 µM | Bioavailability ([10]; 10 mg/kg, intraperitoneal): 34.7% | t1/2z [10, 16]: 3.65 h | t1/2α [10, 16]: 8.9 min | Cmax ([10]; 10 mg/kg, intraperitoneal, male CD2F1 mice, plasma): 833 nM | t1/2α ([10]; 10 mg/kg, intravenous, male CD2F1 mice): 0.4 min | Bioavailability ([10]; 10 mg/kg, oral): 60.1% | t1/2z [10, 17]: 2.95 h | t1/2α [10, 17]: 3.3 min | Cmax ([10]; 10 mg/kg, oral, male CD2F1 mice, plasma): 882 nM | AUC [10, 18]: 0.346 µM·h | Tmax [10, 18]: 3 min | half-life ([10]; male, CD2F1, mouse, plasma, ip, 10 mg/kg, t1/2z, intraperitoneal, male CD2F1 mice): ~3.33 h | AUC [10, 19]: 0.996 µM·h | Tmax [10, 19]: 2.7 min | Vd [10, 19]: 4.85 L/kg | clearance [10, 19]: 482 mL/min/kg | Cmax ([10]; male, CD2F1, mouse, plasma, iv, 10 mg/kg, Cmax, male CD2F1 mice): 2490 nM | half-life ([10]; male, CD2F1, mouse, plasma, iv, 10 mg/kg, t1/2z (terminal elimination half-life), male CD2F1 mice): 1.23 h | half-life ([10]; male, CD2F1, mouse, plasma, iv, 10 mg/kg, t1/2β, male CD2F1 mice): 0.09 h | AUC [10, 20]: 0.599 µM·h | Tmax [10, 20]: 3 min | half-life ([10]; male, CD2F1, mouse, plasma, po, 10 mg/kg, t1/2z, male CD2F1 mice): ~3.33 h | EF-24 in 24-hour pooled urine ([10]; mice administered 25 mg/kg or 32 mg/kg intravenously): not detected | Stability to light [12]: light sensitivity | Half-life in plasma ([13]; 31.25 nM): Stable | Half-life in plasma ([13]; 1000 nM): Stable | half-life ([13]; mouse, plasma): 11 h | half-life at 31.25 nM ([13]; mouse, plasma): 12 h | half-life at 1000 nM ([13]; mouse, plasma): 10 h | Stability in plasma ([14]; 24-hour period): stable | half-life at 31.25 nM ([14]; 4°): 84 h | half-life at 31.25 nM ([14]; 37°): 79 h | half-life at 1000 nM ([14]; 4°): 100 h | half-life at 1000 nM ([14]; 37°): 58 h
SMILES: CC(=O)O.O=C1C(=Cc2ccccc2F)CNCC1=Cc1ccccc1F [EF-24, 3,5-bis[(2-fluorophenyl)methylene]-4-piperidinone acetate]
Tumor growth in vivo ([11]; dose of 200 μg/kg): inhibited tumor growth | Growth of HCT-116 human colon tumor xenograft ([11]; mice, little apparent toxicity, no reference given): potent growth inhibition | GI50 [15]: 700 nM
